Experimental data as given in ChEMBL document CHEMBL4184106, “Discovering alkylamide derivatives of bexarotene as new therapeutic agents against triple-negative breast cancer” (Bioorg Med Chem Lett, 2018).
Active and inactive are the calls of the source. The calls are words filed in the database; no cut-off is given here.

Experiments:
MCF7 [1] = assay: Induction of apoptosis in human MCF7 cells assessed as ratio of cleaved caspase-8 to beta-actin level at 5 uM by western blot analysis (reference value: 1); assay type: functional
MCF7 [2] = assay: Inhibition of mammosphere formation in human MCF7 cells assessed as ratio of KLF4 to beta actin level at 5 uM by Western blot analysis (Rvb= 1); assay type: functional
How it was run: (§1)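 Post-treatment cell lysates were probed by Western blot for CSC markers, with β-actin as the loading control. Band densitometry was normalized to DMSO-treated samples.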

MDA-MB-231 [3] = assay: Inhibition of colony formation in human MDA-MB-231 cells at 2 uM supplemented with fresh medium containing compound every 3 days for 10 days by microscopic method based soft agar colony formation assay relative to control; assay type: functional
MDA-MB-231 [4] = assay: Induction of apoptosis in human MDA-MB-231 cells assessed as ratio of cleaved caspase-9 to beta-actin level at 5 uM by western blot analysis (reference value: 1); assay type: functional
MCF-10A [5] = assay: Induction of apoptosis in human MCF10A cells assessed as ratio of cleaved caspase-3 to beta-actin level at 5 uM by western blot analysis (reference value: 1); assay type: cell-based
MDA-MB-231 [6] = assay: Down regulation of KLF4 expression in human MDA-MB-231 cells at 5 uM by Western blot analysis; assay type: functional
BT-549 [7] = assay: Inhibition of mammosphere formation in human BT549 cells assessed as ratio of C-Myc to beta actin level at 5 uM by Western blot analysis (Rvb= 1); assay type: functional
MCF7 [8] = assay: Down regulation of KLF4 expression in human MCF7 cells at 5 uM by Western blot analysis; assay type: functional
How it was run: (§2)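 MCF-7 cells were treated and lysates probed by Western blot for CSC-related markers, with β-actin as loading control. Band densitometry was normalized to DMSO-treated samples.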

MCF7 [9] = assay: Inhibition of mammosphere formation in human MCF7 cells assessed as ratio of Sox2 to beta actin level at 5 uM by Western blot analysis (Rvb= 1); assay type: functional; how it was run: as §1
MCF7 [10] = assay: Down regulation of Oct4A expression in human MCF7 cells at 5 uM by Western blot analysis; assay type: functional; how it was run: as §2
MCF7 [11] = assay: Inhibition of mammosphere formation in human MCF7 cells assessed as ratio of Oct4A to beta actin level at 5 uM by Western blot analysis (Rvb= 1); assay type: functional; how it was run: as §1
MCF7 [12] = assay: Inhibition of mammosphere formation in human MCF7 cells assessed as ratio of Nanog to beta actin level at 5 uM by Western blot analysis (Rvb= 1); assay type: functional; how it was run: as §1
MCF7 [13] = assay: Cytotoxicity against human MCF7 cells assessed as reduction in cell viability at 5 uM by MTT assay; assay type: functional
BT-549 [14] = assay: Effect on epithelial-mesenchymal transition in human BT549 cells assessed as ratio of E-cadherin to beta-actin level at 5 uM by Western blot analysis (reference value: 1); assay type: functional
MDA-MB-231 [15] = assay: Cytotoxicity against human MDA-MB-231 cells assessed as reduction in cell viability by MTT assay; assay type: functional, cell-based
MCF7 [16] = assay: Induction of apoptosis in human MCF7 cells assessed as ratio of cleaved caspase-9 to beta-actin level at 5 uM by western blot analysis (reference value: 1); assay type: functional
MCF7 [17] = assay: Induction of apoptosis in human MCF7 cells assessed as ratio of cleaved caspase-3 to beta-actin level at 5 uM by western blot analysis (reference value: 1); assay type: functional
MDA-MB-231 [18] = assay: Induction of apoptosis in human MDA-MB-231 cells assessed as ratio of cleaved caspase-8 to beta-actin level at 5 uM by western blot analysis (reference value: 1); assay type: functional
MCF7 [19] = assay: Down regulation of c-Myc expression in human MCF7 cells at 5 uM by Western blot analysis; assay type: functional; how it was run: as §2
BT-549 [20] = assay: Induction of apoptosis in human BT549 cells assessed as ratio of cleaved caspase-9 to beta-actin level at 5 uM by western blot analysis (reference value: 1); assay type: functional
MDA-MB-231 [21] = assay: Effect on epithelial-mesenchymal transition in human MDA-MB-231 cells assessed as ratio of slug to beta-actin level at 5 uM by Western blot analysis (reference value: 1); assay type: functional
MDA-MB-231 [22] = assay: Effect on epithelial-mesenchymal transition in human MDA-MB-231 cells assessed as ratio of vimentin to beta-actin level at 5 uM by Western blot analysis (reference value: 1); assay type: functional
BT-549 [23] = assay: Induction of apoptosis in human BT549 cells assessed as ratio of cleaved caspase-8 to beta-actin level at 5 uM by western blot analysis (reference value: 1); assay type: functional
MCF7 [24] = assay: Inhibition of colony formation in human MCF7 cells at 5 uM supplemented with fresh medium containing compound every 3 to 4 days for 7 days by crystal violet staining based adherent cell colony-forming assay; assay type: functional
How it was run: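 MCF-7 cells were plated for adherent colony formation and treated for 7 days. Colonies were counted at the end of treatment and normalized to untreated samples.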

MDA-MB-231 [25] = assay: Inhibition of mammosphere formation in human MDA-MB-231 cells assessed as ratio of C-Myc to beta actin level at 5 uM by Western blot analysis (Rvb= 1); assay type: functional; how it was run: as §1
MDA-MB-231 [26] = assay: Effect on epithelial-mesenchymal transition in human MDA-MB-231 cells assessed as ratio of E-cadherin to beta-actin level at 5 uM by Western blot analysis (reference value: 1); assay type: functional
BT-549 [27] = assay: Effect on epithelial-mesenchymal transition in human BT549 cells assessed as ratio of slug to beta-actin level at 5 uM by Western blot analysis (reference value: 1); assay type: functional
MDA-MB-231 [28] = assay: Induction of apoptosis in human MDA-MB-231 cells assessed as ratio of cleaved caspase-3 to beta-actin level at 5 uM by western blot analysis (reference value: 1); assay type: functional
MCF-10A [29] = assay: Induction of apoptosis in human MCF10A cells assessed as ratio of cleaved caspase-8 to beta-actin level at 5 uM by western blot analysis (reference value: 1); assay type: cell-based
MDA-MB-231 [30] = assay: Anti-migratory activity against human MDA-MB-231 cells assessed as reduction in wound closure at 2 uM up to 24 hrs by wound-healing assay; assay type: functional, cell-based
How it was run: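 MDA-MB-231 monolayer was scratched to make a wound gap. Cells were treated alongside a DMSO vehicle control, and migration into the gap was imaged at 24 h.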

BT-549 [31] = assay: Cytotoxicity against human BT549 cells assessed as reduction in cell viability at 5 uM by MTT assay; assay type: functional
MDA-MB-231 [32] = assay: Inhibition of mammosphere formation in human MDA-MB-231 cells assessed as ratio of KLF4 to beta actin level at 5 uM by Western blot analysis (Rvb= 1); assay type: functional; how it was run: as §1
BT-549 [33] = assay: Cytotoxicity against human BT549 cells assessed as reduction in cell viability by MTT assay; assay type: functional, cell-based
BT-549 [34] = assay: Induction of apoptosis in human BT549 cells assessed as ratio of cleaved caspase-3 to beta-actin level at 5 uM by western blot analysis (reference value: 1); assay type: functional
BT-549 [35] = assay: Inhibition of mammosphere formation in human BT549 cells assessed as ratio of KLF4 to beta actin level at 5 uM by Western blot analysis (Rvb= 1); assay type: functional
MCF-10A [36] = assay: Induction of apoptosis in human MCF10A cells assessed as ratio of cleaved caspase-9 to beta-actin level at 5 uM by western blot analysis (reference value: 1); assay type: cell-based
MCF7 [37] = assay: Down regulation of Nanog expression in human MCF7 cells at 5 uM by Western blot analysis; assay type: functional; how it was run: as §2
MCF7 [38] = assay: Inhibition of mammosphere formation in human MCF7 cells assessed as ratio of C-Myc to beta actin level at 5 uM by Western blot analysis (Rvb= 1); assay type: functional; how it was run: as §1
MCF-10A [39] = assay: Cytotoxicity against human MCF10A cells assessed as reduction in cell viability by MTT assay; assay type: cell-based
MDA-MB-231 [40] = assay: Cytotoxicity against human MDA-MB-231 cells assessed as reduction in cell viability at 5 uM by MTT assay; assay type: functional
MCF7 [41] = assay: Inhibition of mammosphere formation in human MCF7 cells at 2 uM after 7 days by microscopic method; assay type: functional, cell-based
How it was run: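 MCF-7 cells were grown under mammosphere-forming conditions with compound. Spheres 60 μm or larger were counted for quantitation.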

BT-549 [42] = assay: Effect on epithelial-mesenchymal transition in human BT549 cells assessed as ratio of vimentin to beta-actin level at 5 uM by Western blot analysis (reference value: 1); assay type: functional

In the case of `C=C(c1ccc(C(=O)NCCN(CC)CC)cc1)c1cc2c(cc1C)C(C)(C)CCC2(C)C`, the Ratio (MCF7 [1]) is reported as 1, the Ratio (MCF7 [2]) is reported as 0.9 and the “inhibition (INH)” value (MDA-MB-231 [3]) is reported as 90%. For the same compound, the Ratio (MDA-MB-231 [4]) was 2.5, the Ratio (MCF-10A [5]) was 1.1 and the Activity (MDA-MB-231 [6]) was 50%. The Ratio (BT-549 [7]) was 0.9, the Activity (MCF7 [8]) was 10 - 30% and the Ratio (MCF7 [9]) was 0.9. The Activity (MCF7 [10]) was 50%, the Ratio (MCF7 [11]) was 0.5 and the Ratio (MCF7 [12]) was 0.8. It also gave an Activity (MCF7 [13]) of 40%, a Ratio (BT-549 [14]) of 2.4 and an EC50 (MDA-MB-231 [15]) of under 10 µM. It also gave a Ratio (MCF7 [16]) of 1, a Ratio (MCF7 [17]) of 0.9 and a Ratio (MDA-MB-231 [18]) of 1.5. For the same compound, the Activity (MCF7 [19]) was 10 - 30%, the Ratio (BT-549 [20]) was 2.3 and the Ratio (MDA-MB-231 [21]) was 0.9. For the same compound, the Ratio (MDA-MB-231 [22]) was 0.4, the Ratio (BT-549 [23]) was 2.1 and the “inhibition (INH)” value (MCF7 [24]) was 80%. It also gave a Ratio (MDA-MB-231 [25]) of 0.9, a Ratio (MDA-MB-231 [26]) of 1.9 and a Ratio (BT-549 [27]) of 0.4. The Ratio (MDA-MB-231 [28]) was 1.3, the Ratio (MCF-10A [29]) was 1 and the Activity (MDA-MB-231 [30]) was “Active”. It also gave an Activity (BT-549 [31]) of 60%, a Ratio (MDA-MB-231 [32]) of 0.5 and an EC50 (BT-549 [33]) of under 10 µM. The Ratio (BT-549 [34]) was 2.6, the Ratio (BT-549 [35]) was 0.5 and the Ratio (MCF-10A [36]) was 1. For the same compound, the Activity (MCF7 [37]) was 20%, the Ratio (MCF7 [38]) was 0.7 and the Activity (MCF-10A [39]) was “Non-Toxic”. The Activity (MDA-MB-231 [40]) was 60%, the inhibition (MCF7 [41]) was “Active” and the Ratio (BT-549 [42]) was 0.4.
